# Key:
# Chlorocebus aethiops [1] = species: Chlorocebus aethiops; assay: Selectivity index, ratio of IC50 for African green monkey SOAT1 expressed in CHO cells to IC50 for African green monkey SOAT2 expressed in CHO cells; assay type: cell-based
# In short: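 Monolayers of SOAT1- or SOAT2-CHO cells (≥80% confluent, overnight recovery) got CH3OH compound stocks (0–1 mg/mL) plus [14C]oleic acid (1 nmol, 1.85 kBq) for 6 h at 37 °C. Cells were SDS-lysed and Bligh–Dyer extracted, and [14C]CE was quantified by TLC radioimaging as percent of control. IC50s came from triplicate experiments, mean ± SD. SI = log(IC50 SOAT1/IC50 SOAT2).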
# CHO [2] = assay: Effect on cell morphology in CHO cells expressing African green monkey SOAT1 up to 21 to 23 uM; assay type: ADME, cell-based, Cricetulus griseus; conditions: chinese hamster
# [3] = target: T1, Sterol O-acyltransferase 1 (Chlorocebus aethiops, UniProt O77760); assay: Inhibition of African green monkey SOAT1 expressed in CHO cells assessed as decrease in [14C]CE synthesis from [14C]oleic acid after 6 hrs; assay type: cell-based
# T1 sequence (O77760 whole entry): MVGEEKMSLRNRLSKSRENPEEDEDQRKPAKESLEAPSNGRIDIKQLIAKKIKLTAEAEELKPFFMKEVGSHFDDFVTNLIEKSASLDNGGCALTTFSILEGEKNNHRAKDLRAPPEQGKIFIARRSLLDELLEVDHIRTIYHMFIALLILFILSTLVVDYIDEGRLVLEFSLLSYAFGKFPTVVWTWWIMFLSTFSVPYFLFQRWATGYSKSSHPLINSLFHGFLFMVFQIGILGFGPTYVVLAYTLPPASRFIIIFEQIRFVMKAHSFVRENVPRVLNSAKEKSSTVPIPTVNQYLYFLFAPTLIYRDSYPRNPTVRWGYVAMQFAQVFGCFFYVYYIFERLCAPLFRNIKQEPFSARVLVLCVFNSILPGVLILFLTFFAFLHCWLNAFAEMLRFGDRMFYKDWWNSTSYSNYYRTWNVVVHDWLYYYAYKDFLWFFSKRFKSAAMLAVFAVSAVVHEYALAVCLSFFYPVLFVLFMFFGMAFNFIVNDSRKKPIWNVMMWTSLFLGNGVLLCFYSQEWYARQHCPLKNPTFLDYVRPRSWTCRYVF
# [4] = target: T2, Sterol O-acyltransferase 2 (Chlorocebus aethiops, UniProt O77759); assay: Inhibition of African green monkey SOAT2 expressed in CHO cells assessed as decrease in [14C]CE synthesis from [14C]oleic acid after 6 hrs; assay type: cell-based
# T2 sequence (O77759 whole entry): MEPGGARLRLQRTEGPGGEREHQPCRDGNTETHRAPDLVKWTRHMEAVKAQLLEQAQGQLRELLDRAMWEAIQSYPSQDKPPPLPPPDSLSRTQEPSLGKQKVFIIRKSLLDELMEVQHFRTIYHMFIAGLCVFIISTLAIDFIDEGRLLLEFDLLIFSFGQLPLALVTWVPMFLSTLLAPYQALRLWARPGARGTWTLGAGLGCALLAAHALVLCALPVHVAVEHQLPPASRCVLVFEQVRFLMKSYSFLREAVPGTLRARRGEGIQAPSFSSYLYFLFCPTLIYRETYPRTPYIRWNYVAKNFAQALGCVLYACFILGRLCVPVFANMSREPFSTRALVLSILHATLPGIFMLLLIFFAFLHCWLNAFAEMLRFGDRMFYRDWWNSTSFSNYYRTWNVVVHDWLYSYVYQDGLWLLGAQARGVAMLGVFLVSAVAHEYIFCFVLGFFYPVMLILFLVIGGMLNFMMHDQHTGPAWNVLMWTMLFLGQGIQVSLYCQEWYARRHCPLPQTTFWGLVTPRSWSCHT
# CHO [5] = assay: Effect on phospholipid synthesis in CHO cells expressing African green monkey SOAT2 up to 21 to 23 uM; assay type: ADME, cell-based, Cricetulus griseus; conditions: chinese hamster
# In short: (§1)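 SOAT1- or SOAT2-expressing CHO cells were grown in Ham's F-12 with MEM vitamins, geneticin (300 μg/mL) and 10% heat-inactivated FBS at 37 °C, 5% CO2. Cells were seeded at 1.25 × 10⁵/well, recovered overnight, and used at ≥80% confluence. Compound stocks in CH3OH (0–1 mg/mL) were added with [14C]oleic acid (1 nmol) for 6 h. Lipids were Bligh–Dyer extracted, and [14C]PL was resolved by TLC and imaged.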
# [6] = target: T1, Sterol O-acyltransferase 1; assay: Inhibition of African green monkey SOAT1 isolated from CHO cell microsomes assessed as decrease in [14C]CE synthesis from [1-14C]oleoyl-CoA after 5 mins
# CHO [7] = assay: Effect on cell morphology in CHO cells expressing African green monkey SOAT2 up to 21 to 23 uM; assay type: ADME, cell-based, Cricetulus griseus; conditions: chinese hamster
# [8] = target: T2, Sterol O-acyltransferase 2; assay: Inhibition of African green monkey SOAT2 isolated from CHO cell microsomes assessed as decrease in [14C]CE synthesis from [1-14C]oleoyl-CoA after 5 mins
# Chlorocebus aethiops [9] = species: Chlorocebus aethiops; assay: Selectivity index, ratio of IC50 for African green monkey SOAT1 isolated from CHO cell microsomes to IC50 for African green monkey SOAT2 isolated from CHO cell microsomes
# In short: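 Microsomes were made by homogenizing SOAT1- or SOAT2-CHO cells in sucrose/KCl/KH2PO4/EDTA buffer (pH 7.2) and pelleting at 100,000 × g, 1 h, 4 °C. They were incubated with fatty-acid-free BSA and compound in methanol, and the reaction was started with [1-14C]oleoyl-CoA for 5 min at 37 °C. It was stopped with CHCl3:MeOH 2:1, and [14C]CE was measured by TLC radioimaging. Values are mean ± SD, n = 3. SI = log(IC50 SOAT1/IC50 SOAT2).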
# CHO [10] = assay: Effect on phospholipid synthesis in CHO cells expressing African green monkey SOAT1 up to 21 to 23 uM; assay type: ADME, cell-based, Cricetulus griseus; conditions: chinese hamster; in short: as §1
IC50 [3] [nM],IC50 [4] [nM],IC50 [6] [nM],IC50 [8] [nM],-log(RatioIC50) (Chlorocebus aethiops [9]),Structure (SMILES),log(RatioIC50) (Chlorocebus aethiops [1]),Activity (CHO [2]),Activity (CHO [5]),Activity (CHO [7]),Activity (CHO [10]),-log(RatioIC50) (Chlorocebus aethiops [1])
5200,4200,2100,5300,0.4,C[C@@H](C[C@H]1C(=O)N(C)[C@@H](C[C@H](C)C(Cl)(Cl)Cl)C(=O)N1C)C(Cl)(Cl)Cl,0.092,Non-Toxic,Non-Toxic,Non-Toxic,Non-Toxic,–
780,2800,230,860,0.57,CCC(=O)[C@H](C[C@H](C)C(Cl)(Cl)Cl)NC(=O)[C@H](C[C@H](C)C(Cl)(Cl)Cl)N(C)C,–,Non-Toxic,Non-Toxic,Non-Toxic,Non-Toxic,0.56
1200,2400,1000,3200,0.51,CCC(=O)[C@H](C[C@H](C)C(Cl)(Cl)Cl)NC(=O)/C=C/[C@H](C)C(Cl)(Cl)Cl,–,Non-Toxic,Non-Toxic,Non-Toxic,Non-Toxic,0.3

# — ChEMBL document CHEMBL4219214, “Callyspongiamides A and B, sterol O-acyltransferase inhibitors, from the Indonesian marine sponge Callyspongia sp” (Bioorg Med Chem Lett, 2018)
